{"data": "Assay results of several laboratories", "target": "Tyrosine-protein kinase SYK (SYK, Homo sapiens, UniProt P43405)", "note": "Lines come from different studies, so protocols differ."}
{"Structure (SMILES)": "COc1ccc2oc(-c3ccc4nc(N)oc4c3)c/c(=N\\c3ccccc3NC(=O)CCN)c2c1", "read-out": "binding", "tested at": "1 µM", "measurement": "remaining binding", "result": "96%"}
{"Structure (SMILES)": "C[C@H]1CC[C@H](n2c3cnccc3c3cnc(Nc4ccc5c(n4)CCN(C(=O)CO)C5)nc32)CC1", "read-out": "cell-free assay", "method": "competition with immobilised ligand", "tested at": "1 µM", "measurement": "remaining binding", "result": "100%"}
{"Structure (SMILES)": "CC#CC(=O)N1CCC[C@H]1c1nc(-c2ccc(C(=O)Nc3ccccn3)cc2)c2c(N)nccn12", "read-out": "enzyme activity", "mode": "inhibitor", "tested at": "1 µM", "measurement": "inhibition", "result": "0%"}
{"Structure (SMILES)": "CCCCC(=O)Nc1ccc(-c2ccc3ncn(CCC)c(=O)c3c2)cn1", "read-out": "binding", "method": "competition with immobilised ligand", "tested at": "0.5 µM", "measurement": "remaining binding", "result": "90%"}
{"Structure (SMILES)": "Cc1ccc(NC(=O)c2ccnc(C(F)(F)F)c2)cc1-c1cc(OCCO)nc(N2CCOCC2)c1", "read-out": "binding", "method": "competition with immobilised ligand", "tested at": "1 µM", "measurement": "remaining binding", "result": "100%"}
{"Structure (SMILES)": "C1=C/COCc2cc(ccc2OCCN2CCCC2)Nc2nccc(n2)-c2cccc(c2)COC/1", "read-out": "cell-free assay", "tested at": "0.1 µM", "measurement": "remaining signal", "result": "87%"}
{"Structure (SMILES)": "CC(C)S(=O)(=O)c1ccc2nccc(Nc3ccc4sc(C5CCCC5)nc4c3)c2c1", "read-out": "enzyme activity", "mode": "inhibitor", "tested at": "1 µM", "measurement": "activity vs control", "result": "104%"}
{"Structure (SMILES)": "CO[C@@H]1[C@H](N(C)C(=O)c2ccccc2)C[C@H]2O[C@]1(C)n1c3ccccc3c3c4c(c5c6ccccc6n2c5c31)C(=O)NC4", "read-out": "enzyme activity", "mode": "inhibitor", "tested at": "1 µM", "measurement": "inhibition", "result": "96%"}
